# AI-2 QS mod: Vibrio harveyi AI-2 quorum sensing modulation; Vibrio harveyi JMH597 AI-2 luminescence/OD600 ratio, 9 h; hits give low values; strain lacks LuxN and CqsS sensors; 0 = neutral-control median; activity change, % at 7.5 µM; hit rate 0.4% among 300,000; AID 2094; in the data active = activity change below about -75%, passing the limit was not always enough;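 note: luminescence divided by OD600 gain over 9 h not by final OD600 alone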
# T cruzi repl: T. cruzi replication inhibition. T. cruzi beta-gal in NIH3T3, luminescence, 90 h. inhibition, % (concentration not given with the values). hit rate 1.4% among 300,000. AID 1885;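 active = mean inhibition across valid replicates above about 55%, limit read from the data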;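 note: signal also drops with host cell toxicity which is not excluded here; 0% = plate median of DMSO wells and 100% = zero luminescence signal; higher percent means less beta-gal luminescence so fewer parasites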
#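 System: Mouse NIH/3T3 fibroblasts infected with β-gal-expressing T. cruzi Tulahuen C4 | Quantity: NIH/3T3 cells, 5,000 per well | Reagent: 5000 reporter trypomastigotes per well | Dosing: Compound pinned at 50 nL/well, DMSO | Schedule: 3 h host attachment, then at least 90 h co-culture | Detection: GalScreen luminescence, 60 min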
# Yeast superoxide: yeast age-related superoxide inhibition as caloric restriction mimetic | S. cerevisiae aged cells, superoxide DHE fluorescence; hits give low values | superoxide response (% of plate mean), % at 10 µM | hit rate 0.18% among 330,000 | AID 2690;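 active = superoxide response under a set limit, about three screen SD below normal, cut at about 65% in these data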;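 note: yeast aged for seven days with compound at 30 °C before DHE staining; 100% = average MFI of all compound-treated wells on the plate with controls excluded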
# CendR NRP1 mod: NRP-1/CendR interaction modulation; O14786; FAM-RPARPAR peptide binding to NRP-1, fluorescence polarization; inhibition, % at 25 µM; hit rate 0.85% among 360,000; AID 602438;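 active = inhibition or corrected inhibition above about 18%, plus a signal ratio from 0.5 to 1.5, limit read from the data, passing the limit was not always enough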
# Target sequence (O14786 whole entry, looked up): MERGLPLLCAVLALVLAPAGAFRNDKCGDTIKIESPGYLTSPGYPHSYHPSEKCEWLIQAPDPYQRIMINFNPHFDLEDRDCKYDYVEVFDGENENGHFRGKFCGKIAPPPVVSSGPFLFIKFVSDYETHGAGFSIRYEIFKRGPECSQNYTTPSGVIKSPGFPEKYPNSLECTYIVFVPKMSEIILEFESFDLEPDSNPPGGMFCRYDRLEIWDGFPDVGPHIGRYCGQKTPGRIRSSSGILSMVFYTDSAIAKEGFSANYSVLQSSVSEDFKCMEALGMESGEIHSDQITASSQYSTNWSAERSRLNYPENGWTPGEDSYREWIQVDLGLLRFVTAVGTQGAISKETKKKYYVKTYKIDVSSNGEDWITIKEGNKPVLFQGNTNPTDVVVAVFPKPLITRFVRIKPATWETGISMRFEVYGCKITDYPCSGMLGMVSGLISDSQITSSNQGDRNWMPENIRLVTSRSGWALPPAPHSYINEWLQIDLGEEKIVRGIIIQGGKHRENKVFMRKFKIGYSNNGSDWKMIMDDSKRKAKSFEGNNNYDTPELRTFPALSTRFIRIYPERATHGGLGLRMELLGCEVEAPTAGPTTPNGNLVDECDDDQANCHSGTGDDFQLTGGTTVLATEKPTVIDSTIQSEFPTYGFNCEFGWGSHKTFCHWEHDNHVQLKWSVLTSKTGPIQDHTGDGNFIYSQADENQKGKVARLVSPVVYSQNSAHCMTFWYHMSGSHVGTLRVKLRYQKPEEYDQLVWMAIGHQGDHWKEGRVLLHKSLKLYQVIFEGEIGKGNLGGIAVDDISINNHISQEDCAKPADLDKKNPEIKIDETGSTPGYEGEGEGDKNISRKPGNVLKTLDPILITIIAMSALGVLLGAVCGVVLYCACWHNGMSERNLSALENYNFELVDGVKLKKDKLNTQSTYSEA
# HIF act: HIF pathway transcriptional activation; activation, % at 7.5 µM (by protocol); U2OS HRE-luciferase reporter, luminescence; normalized: DMSO 0%, desferrioxamine 100%; hit rate 0.32% among 300,000; AID 1910;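 active = mean activation of at least 10% of the iron chelator positive control signal, with at least half of replicates also reaching 10%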
# V-ATPase pH: regulators of yeast V-ATPase proton transport; S. cerevisiae, pHLuorin cytosolic pH fluorescence; response, % at 10 µM; hit rate 0.37% among 350,000; AID 504577; in the data active = response mostly above about 7.3%, no sharp cut-off; inactive = mostly below about 5.4%; note: actives read high
# Superoxide pick: yeast aging superoxide inhibition, cherry pick confirmation; shares compounds with Yeast superoxide; S. cerevisiae aging, superoxide DHE fluorescence; hits give low values; superoxide response (% of plate), % at 10 µM; hit rate 1% among 850; AID 434994;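 active = superoxide signal below 65% of the plate average of sample wells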;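 note: cells aged with compound for 7 days at 30 degrees C before staining; 100% equals mean DHE fluorescence of all compound wells on the plate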
# DHE fluor count: DHE fluorescence interference, counter-screen artifact; shares compounds with Yeast superoxide; S. cerevisiae BY4741, flow cytometry; hits give low values; fluorescence response, % at 10 µM; 850 tested, under 10 active;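 active = fluorescence response below 15%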;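 note: percent of the mean fluorescence averaged over all compound wells on the plate; lower means stronger quenching of DHE signal or ROS scavenging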
# V-ATPase pH SP: regulators of yeast V-ATPase proton transport. shares compounds with V-ATPase pH. S. cerevisiae pHLuorin cytosolic pH. response, % at 10 µM. hit rate 2% among 980. AID 602197; in the data active = response above about 24%;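 note: plate controls were vehicle wells for no effect and positive control wells for full effect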
# * marks the source's active call; other numbers are inactive results; . = not tested or not shown; ! = repeats disagree. An excerpt weighted towards active compounds, which were near 3% of everything screened.
SMILES,AI-2 QS mod,T cruzi repl,Yeast superoxide,CendR NRP1 mod,HIF act,V-ATPase pH,V-ATPase pH SP,others
Cc1ccc(-n2c(O)c(/C=C/C=Nc3ccccc3)c(=O)[nH]c2=O)cc1,15.7,-20.1,78.8,121.4,0.3,84.5*,-15.5,
S=c1[nH]c2ccccc2[nH]1,13.7,-6.4,104.4,11.8,-0.4,-0.3,.,
Cc1cc(C(=O)C[N+]23CCN(CC2)CC3)c(C)n1-c1ccc(Br)cc1,-3.3,-2.2,83.3,-11.2,-0.1,9.2*,0.3,
Cc1ccc(C2(O)CCN3CCCCC32)cc1 (stereo not drawn),31.0,17.0,87.7,28.6*,-0.5,11.5*,0.3,
C[C@]12CCC3C(CC[C@@H]4C[C@H](O)CC[C@]34C)C1CCC2=O (stereo partly drawn),.,.,64.2*,15.5,.,6.2,.,Superoxide pick=81.6;DHE fluor count=91.8
CCN(CC)c1ccc(N=Cc2c(O)n(Cc3ccccc3)c(=O)[nH]c2=O)cc1,2.6,-1.5,103.5,-49.0,-0.2,46.3*!,-41.4,
CS(=O)(=O)c1ccc(C2=C(CNC(=O)c3cccs3)[C@H]3CC[C@@H](C2)N3CCOc2ccccc2)cc1,.,.,.,-7.5,.,-0.8,.,
Cc1ccc(C2CC3CCC(C2)N3Cc2ccccc2F)cc1 (stereo not drawn),5.3,41.3,.,-3.3,0.4,6.1,.,
O=C(N/N=C/c1c(O)n(CCc2ccc(F)cc2)c(=O)[nH]c1=O)c1ccncc1,29.2,1.2,127.0,-13.7,-0.5,3.4,.,
O=C1NC(=O)N(Cc2ccc(F)cc2)C(=O)/C1=C\c1ccc(N2CCCC2)cc1,5.9,-9.4,85.2,-115.0,0.1,-1.2,.,
[N-]=[N+]=NCCN1CCC(O)CCC1=O (stereo not drawn),10.3,-5.5,92.7,-3.5,0.5,26.3*,-1.1,
O=c1[nH]c(=O)n(Cc2ccccc2)c(O)c1C=NCCCO,24.6,5.4,98.8,-148.6,0.3,-0.8,.,
COc1cccc(O)c1CN1CCCC(C(=O)c2ccccc2SC)C1 (stereo not drawn),35.0,15.1,100.3,4.6,0.1,-3.7,.,
O=c1[nH]c(=O)n(C2CCCCC2)c(O)c1/C=C/C=Nc1ccccc1,45.5,-16.9,103.5,132.3,0.5,-3.9,.,
CC12CCC(=O)C=C1CCC1C2CCC2(C)C1CCC2(O)CC#N (stereo not drawn),.,.,.,5.0,.,12.4*,3.1,
CNC(=O)OCCc1n(C)cc[n+]1C,22.7,-7.3,115.1,9.5,0.7,-2.9,.,
COCCNCCOc1ccc(C(C)(C)c2ccccc2)cc1,9.7,20.4,90.1,-0.9,-0.5,12.5*,-1.5,
CC(=O)Nc1cc(C(=O)N2CCC3(CC2)OCCO3)ccc1S(=O)(=O)c1ccc(C)cc1,27.3,1.3,98.0,-1.8,0.5,1.2,.,
C[C@]12CC[C@H](O)C[C@@H]1CC[C@@H]1[C@@H]2CC[C@]2(C)[C@@H](C(=O)O)C[C@@H]12,20.9,-10.8,103.2,-2.5,0.4,-4.0,.,
CC(=O)Nc1cc(C(=O)N2CCC3(CC2)OCCO3)ccc1S(=O)(=O)c1ccc(Cl)cc1,11.8,-16.1,98.0,3.7,-0.2,8.8*,7.5,
O=C(Nc1ccccc1)c1c(O)[nH]c(=S)[nH]c1=O,26.1,-4.4,104.2,9.1,-7.7,13.4*,-0.6,
C[C@]12CC[C@H]3[C@@H](CCC4=CC(=O)CC[C@@]43O)[C@@H]1CCC2=O,-9.5,-2.7,100.3,0.2,2.5,3.4,.,
COc1c(C)cc(C(=O)C2CCCN(Cc3cccc(C)n3)C2)cc1C (stereo not drawn),1.8,16.8,93.7,0.5,0.1,9.2*,-6.1,
CN(C(=O)Oc1ccc(F)cc1)c1ccccc1,-0.8,-10.9,97.7,4.7,-0.4,3.1,.,
CC(=O)OC(C)(C)/C=C/C(=O)[C@](C)(O)[C@H]1[C@H](O)C[C@@]2(C)[C@@H]3CC=C4[C@H](C[C@H](O)C(=O)C4(C)C)[C@]3(C)C(=O)C[C@]12C,.,.,.,15.3,.,-4.6,.,
SMILES,AI-2 QS mod,T cruzi repl,Yeast superoxide,CendR NRP1 mod,HIF act,V-ATPase pH,V-ATPase pH SP,others
CCCCn1nnnc1C(c1ccc(OC)cc1)N1CCC2(CC1)C(=O)NCN2c1ccccc1 (stereo not drawn),.,.,.,7.4,.,.,.,
COc1ccc(C(=O)C2CCCN(Cc3cnc(C)s3)C2)c(OC)c1 (stereo not drawn),15.0,7.8,108.9,8.9,0.3,0.8,.,
C[C@]12CCC3C(CC[C@H]4C[C@@H](O)CC[C@]34C)C1CC[C@@]2(O)C(F)(F)F (stereo partly drawn),.,.,97.0,-0.1,.,.,.,Superoxide pick=105.1;DHE fluor count=104.7
CC(=O)N(C)CC#CCN1CCCC(CO)C1 (stereo not drawn),7.8,-6.3,87.3,-3.1,2.4,-0.7,.,
Cc1nn(Cc2ccc(Cl)cc2Cl)c(Cl)c1C(=O)O,2.5,-8.4,121.2,-4.1,-0.1,-2.0,.,
COc1cc(-c2ccc(N)c(OC)c2)ccc1N,.,.,93.7,-6.7,.,-3.0,.,
C[C@]12CCC3C(CC[C@H]4C[C@@H](O)CC[C@]34C)C1C[C@@H](N)[C@@H]2O (stereo partly drawn),.,.,92.7,6.3,.,-0.7,.,Superoxide pick=102.5;DHE fluor count=98.0
CC12CN3CC(C)(CN(C1)C31CCSCC1)C2=O,16.5,-5.6,92.7,-7.0,-0.2,4.1,.,
C[C@]12CC[C@H](O)C[C@H]1CC[C@@H]1[C@@H]2CC[C@]2(C)C(=O)CC[C@@H]12,.,.,48.5*,-10.1,.,-0.7,.,Superoxide pick=78.1;DHE fluor count=118.4
